Source: PubChem
sdo1 growth – restores growth of sdo1-depleted yeast | 140,000 compounds, 0.21% hits | S. cerevisiae sdo1-depleted JHY4D growth rescue, OD600 30 h; active compounds read high; pdr5 snq2 efflux-pump mutant strain | z-score at 10 µM;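 active = z-score above 3 at both the 24 hr and the 30 hr optical density reads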;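 also: z-score against mean and SD of all compound wells on the same plate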
Yeast lifespan up – yeast lifespan extension; inhibition of the nicotinamide effect, % at 10 µM; S. cerevisiae growth with nicotinamide, OD615; deaD strain in restrictive glucose medium; 130,000 compounds, 0.68% hits; AID 775;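 active = inhibition above a set limit, placed 3 SD over the median of all compounds, cut at about 26% in these data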;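 also: 0% = nicotinamide-treated wells and 100% = cells grown without nicotinamide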
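Assay system: DeaD-strain S. cerevisiae. Medium: CSMM-D glucose medium, restrictive. Reagent: nicotinamide, 1.5 mM, co-present with compound. Compound: 10 µM single point, 0.25% DMSO. Schedule: culture preincubation 4 h, compound exposure 48 h, both 30 °C. Detection: absorbance at 615 nm.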
Measles CPE – protection of cells from measles virus | 140,000 compounds, 1.5% hits | AID 841 | protection (pct of control), % at 4 µM | Measles virus-infected cells, CPE protection, absorbance; in the data active = protection mostly above about 24%, no sharp cut-off; inactive = mostly below about 26%
sEH inhibitor – blocks human soluble epoxide hydrolase activity. P34913. recombinant human sEH enzymatic activity assay. inhibition, % at 2 µM. 91,000 compounds, 0.34% hits; in the data active = inhibition above about 80%
Target sequence (P34913 whole entry, looked up): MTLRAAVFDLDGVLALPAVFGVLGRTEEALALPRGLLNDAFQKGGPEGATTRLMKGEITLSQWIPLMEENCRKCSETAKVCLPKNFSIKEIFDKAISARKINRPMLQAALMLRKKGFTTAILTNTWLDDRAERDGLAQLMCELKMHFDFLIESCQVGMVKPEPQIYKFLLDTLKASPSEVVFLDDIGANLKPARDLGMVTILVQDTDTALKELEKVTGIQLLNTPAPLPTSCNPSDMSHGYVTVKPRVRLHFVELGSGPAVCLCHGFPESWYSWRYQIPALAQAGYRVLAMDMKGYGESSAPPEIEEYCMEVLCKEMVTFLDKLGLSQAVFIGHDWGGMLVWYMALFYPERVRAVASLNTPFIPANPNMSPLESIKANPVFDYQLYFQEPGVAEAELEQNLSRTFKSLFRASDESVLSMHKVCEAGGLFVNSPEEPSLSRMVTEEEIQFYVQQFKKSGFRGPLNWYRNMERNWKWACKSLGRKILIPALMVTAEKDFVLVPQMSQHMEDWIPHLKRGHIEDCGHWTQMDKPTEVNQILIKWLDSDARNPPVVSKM
sEH act – soluble epoxide hydrolase (human) activation. P34913. purified human sEH enzymatic activity, activator screen. activation, % at 2 µM. 91,000 compounds, 0.04% hits; in the data active = activation above about 37%
Yeast growth inh – reduces growth of yeast BB579 in restrictive medium. S. cerevisiae BB579 growth, OD615, 48 h. inhibition, % at 10 µM. 140,000 compounds, 0.51% hits. AID 804;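 active = inhibition above a set limit, 3 SD over the mean compound inhibition, cut at about 44% in these data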
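Test system: Saccharomyces cerevisiae DeaD strain BB579, replicative lifespan model yeast | Buffer or medium: Restrictive CSMM-D medium | Doses: One dose, 10 µM compound with 0.25% DMSO | Incubation: 48 h exposure, 30 °C | Detection: Culture absorbance at 615 nm | Control set: Amphotericin B at 10 µg/mL as positive control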
Starred values were filed as active, the others as inactive; nt = no result given; + = active, no number. Rows were chosen to be rich in hits. Some 3% of all compounds tested hit in one or more screens of this group.

SMILES	sdo1 growth	Yeast lifespan up	Measles CPE	sEH inhibitor	sEH act	Yeast growth inh
Clc1cccc(-c2ccc(C=Nc3ccc(N4CCOCC4)cc3)o2)c1	0.14	-4	6	nt	nt	-55
CCOC(=O)C(C(=O)OCC)c1cc(Br)c2noc3c2c1C(=O)c1ccccc1-3	-1.1	46*	0	5	-4	-25
O=C(COc1ccccc1)NCC1CCCO1 (stereo not drawn)	1.1	nt	4	-11	11	-2
Cn1c(SCC(=O)NC(C)(C)C)nnc1-c1cnccn1	0.56	-7	19	7	-8	-36
Cc1nn(-c2ccccn2)c(C)c1Oc1ccccc1O	0.38	-18	0	-3	6	0
c1ccc2c(c1)ncn2-c1ccc(-c2ccnc(-c3ccncc3)n2)cc1	-0.8	-29	6	0	3	-7
CNC(=S)NNC(=O)CCn1nc(C)c(Br)c1C	0.17	-12	20	7	-6	-49
CC(/C=N/NC(=O)Cc1cccs1)=C\c1ccccc1	-1.3	4	4	nt	nt	-62
CCOc1ccccc1NC(=O)COC(=O)CSc1ccc(Cl)cc1	0.01	-6	11	nt	nt	-8
O=C(Nc1ccccc1SCC1CSc2nc3ccccc3c(=O)n21)c1ccccc1Cl (stereo not drawn)	0.04	-4	4	-17	15	4
C/C(=N\NC(=O)c1ccccc1O)C1C(=O)c2ccccc2C1=O	-0.68	98*	7	5	-6	-49
CCOC(=O)c1sc(-c2ccccc2)cc1NC(=O)Nc1ccc([N+](=O)[O-])cc1	1.7	4	4	nt	nt	-22
COc1cc(C)c(C)cc1S(=O)(=O)N1CCCCC1c1cccnc1 (stereo not drawn)	-0.87	-2	51*	-2	6	-34
Cc1ccc(-c2nc3sc(C(N)=O)c(N)c3c3c2CCCC3)cc1	-2	-7	2	nt	nt	46*
CC1CC(C)CN(c2ncc3c(n2)CC(c2ccccc2)CC3=O)C1 (stereo not drawn)	-0.53	-11	42*	-9	8	-60
OC(CNCc1ccccc1)Cn1ccc2ccccc21 (stereo not drawn)	0.6	3	11	nt	nt	-17
Cc1cccc(-c2noc(CCCC(=O)Nc3cccnc3)n2)c1	0.42	-24	+	-11	9	-45
CCCCC1NC(=S)N(C2CCCCC2)C1=O (stereo not drawn)	-0.16	2	4	nt	nt	-29
O=C1C(=O)N(O)C2CCCCC2N1O (stereo not drawn)	1.4	0	6	nt	nt	-25
O=[N+]([O-])c1cc2oc3c(c2c(C=NCc2ccncc2)c1O)CCCC3	-1.1	67*	14	nt	nt	9
CN1CCN(Cc2c(O)ccc3occ(C(=O)c4ccccc4)c23)CC1	-1.3	2	2	-3	1	-60
O=C(COC(=O)c1cc(S(=O)(=O)N2CCOCC2)ccc1O)NCCc1ccccc1	1	-12	39*	6	-5	-49
CC(=O)C1=C(O)C(=O)N(Cc2ccco2)C1c1ccc(F)cc1 (stereo not drawn)	0.99	-3	6	1	0	16
CC(C)Nc1nc(NC(C)C)nc(SCCOC(=O)Nc2ccc(Cl)cc2Cl)n1	-0.49	-2	19	nt	nt	-13
O=C(Nc1ccc2ccccc2c1)[C@@H]1C[C@H]1[C@@H](NP(=O)(c1ccccc1)c1ccccc1)c1ccccc1	-0.27	7	9	nt	nt	-30
SMILES	sdo1 growth	Yeast lifespan up	Measles CPE	sEH inhibitor	sEH act	Yeast growth inh
Cc1nn(-c2ccccc2)c(NC(=O)c2cccs2)c(-c2ccccc2)c1=O	0.78	0	8	nt	nt	-31
CC(=O)/C=C/n1c(=S)oc2ccccc21	-0.55	39*	1	nt	nt	21
Cc1ccc(S(=O)(=O)CCC(=O)NCc2ccco2)cc1	0.99	-15	19	4	-2	-31
CCOc1ccc(N=C(C)c2ccccc2O)cc1	1.1	-10	16	nt	nt	-24
C=CCNc1nc(N2CCCCC2)c(C#N)c2c1CN(Cc1ccccc1)CC2	-1.8	-26	61*	33	-34	-68
CNCc1ccccc1Sc1ccc(OC)c(OC)c1	-0.51	-6	40*	4	-4	-11
Cc1nccc(-c2ccc(-n3cnc4ccccc43)cc2)n1	0.7	-15	29*	9	-9	-66
